Converted amounts (≈) assume the structure as drawn. The source made the active and inactive calls. The calls are words filed in the database; no cut-off is given here.
What was measured:
[1] = tested on: Mus musculus; experiment: Anticonvulsant activity in CF1 mouse assessed as time to peak effect for inhibition of maximal electroshock-induced seizures at 70 mg/kg, ip after 4 hrs; assay type: functional, organism-based; design: dose 70 mg/kg
[2] = Therapeutic index, ratio of TD50 for CF1 mouse to ED50 for CF1 mouse
Summary of the method: (§1)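 Ratio of TD50 to ED50, both from ip dosing at the time of peak effect, with groups of at least 8 per dose and Finney probit analysis. […] Toxicity was read by rotarod in mice and by positional sense, gait and stance in rats.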

[3] = Therapeutic index, ratio of TD50 for Sprague-Dawley rat to ED50 for Sprague-Dawley rat; summary of the method: as §1
[4] = tested on: Rattus norvegicus; experiment: Anticonvulsant activity in ip dosed Sprague-Dawley rat assessed as inhibition of maximal electroshock-induced seizures after 0.5 hrs; assay type: functional
[5] = tested on: Rattus norvegicus; experiment: Neurotoxicity in Sprague-Dawley rat at 30 mg/kg, po after 2 hrs by rotarod test; assay type: toxicity, organism-based; design: dose 30 mg/kg, route oral; conditions: in vivo
[6] = tested on: Mus musculus; experiment: Anticonvulsant activity in ip dosed CF1 mouse assessed as inhibition of maximal electroshock-induced seizures after 0.5 hrs; assay type: functional
[7] = tested on: Mus musculus; experiment: Neurotoxicity in CF1 mouse assessed as time to peak effect for ability to grasp rotarod at 150 mg/kg, ip by rotarod test; assay type: toxicity, organism-based; design: dose 150 mg/kg, route intraperitoneal; conditions: in vivo
[8] = tested on: Pichia kudriavzevii; experiment: Antifungal activity against Candida krusei ATCC 6258 after 48 hrs by broth microdilution method; assay type: functional; conditions: ATCC 6258, 48 h
[9] = tested on: Staphylococcus aureus; experiment: Antibacterial activity against Staphylococcus aureus ATCC 25923 after 24 hrs by broth microdilution method; assay type: functional; conditions: ATCC 25923, 24 h
Summary of the method: (§2)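 Broth microdilution in Mueller Hinton broth; compound stocks in DMSO, diluted into test medium. Plates incubated at 35 °C and read visually after 24 h. MIC taken as lowest concentration preventing visible growth. Ampicillin reference.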

[10] = tested on: Rattus norvegicus; experiment: Neurotoxicity in Sprague-Dawley rat at 30 mg/kg, ip after 0.25 hrs by rotarod test; assay type: toxicity, organism-based; design: dose 30 mg/kg, route intraperitoneal; conditions: in vivo
[11] = tested on: Escherichia coli; experiment: Antibacterial activity against Escherichia coli ATCC 25922 after 24 hrs by broth microdilution method; assay type: functional; conditions: ATCC 25922, 24 h; summary of the method: as §2
[12] = tested on: Rattus norvegicus; experiment: Neurotoxicity in Sprague-Dawley rat at 30 mg/kg, po after 0.5 hrs by rotarod test; assay type: toxicity, organism-based; design: dose 30 mg/kg, route oral; conditions: in vivo
[13] = tested on: Rattus norvegicus; experiment: Neurotoxicity in Sprague-Dawley rat at 30 mg/kg, ip after 2 hrs by rotarod test; assay type: toxicity, organism-based; design: dose 30 mg/kg, route intraperitoneal; conditions: in vivo
[14] = tested on: Mus musculus; experiment: Neurotoxicity in CF1 mouse at 30 mg/kg, ip after 4 hrs by rotarod test; assay type: toxicity, organism-based; design: dose 30 mg/kg, route intraperitoneal; conditions: in vivo
Summary of the method: (§3)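 Male albino CF#1 mice (18–25.5 g) dosed ip with compound suspended in 0.5% methylcellulose, 0.5 h or 4 h before testing; neurotoxicity assessed by rotarod, scored as number toxic/number tested.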

[15] = tested on: Mus musculus; experiment: Neurotoxicity in CF1 mouse at 100 mg/kg, ip after 0.5 hrs by rotarod test; assay type: toxicity, organism-based; design: dose 100 mg/kg, route intraperitoneal; conditions: in vivo; summary of the method: as §3
[16] = tested on: Mus musculus; experiment: Anticonvulsant activity in CF1 mouse assessed as time to peak effect for inhibition of maximal electroshock-induced seizures at 70 mg/kg, ip; assay type: functional; conditions: route intraperitoneal
[17] = tested on: Rattus norvegicus; experiment: Neurotoxicity in Sprague-Dawley rat at 30 mg/kg, po after 1 hr by rotarod test; assay type: toxicity, organism-based; design: dose 30 mg/kg, route oral; conditions: in vivo
[18] = tested on: Mus musculus; experiment: Anticonvulsant activity in CF1 mouse assessed as inhibition of maximal electroshock-induced seizures at 30 mg/kg, ip after 0.5 hrs; assay type: functional, organism-based; design: dose 30 mg/kg
Summary of the method: (§4)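 Male albino CF#1 mice (18–25.5 g), compound suspended in 0.5% methylcellulose, given ip 0.5 h or 4 h before test. Eyes treated with 0.5% tetracaine HCl in saline; corneal-type MES at 60 Hz, 50 mA for 0.2 s; protection scored as animals protected/tested.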

[19] = tested on: Mus musculus; experiment: Neurotoxicity in CF1 mouse assessed as ability to grasp rotarod at 300 mg/kg, ip after 0.5 hrs by rotarod test; assay type: toxicity, organism-based; design: dose 300 mg/kg, route intraperitoneal; conditions: in vivo; summary of the method: as §3
[20] = tested on: Mus musculus; experiment: Anticonvulsant activity in CF1 mouse assessed as time to peak effect for inhibition of maximal electroshock-induced seizures at 35 mg/kg, ip after 2 hrs; assay type: functional, organism-based; design: dose 35 mg/kg
[21] = tested on: Mus musculus; experiment: Neurotoxicity in CF1 mouse assessed as time to peak effect muscle spasms at 150 mg/kg, ip by rotarod test; assay type: toxicity, organism-based, Muscle tissue; design: dose 150 mg/kg, route intraperitoneal; conditions: in vivo
[22] = tested on: Rattus norvegicus; experiment: Neurotoxicity in ip dosed Sprague-Dawley rat after 0.5 hrs by rotarod test; assay type: toxicity, organism-based; conditions: in vivo
[23] = tested on: Rattus norvegicus; experiment: Neurotoxicity in Sprague-Dawley rat assessed as time to peak effect at 75 mg/kg, ip by rotarod test; assay type: toxicity, organism-based; design: dose 75 mg/kg, route intraperitoneal; conditions: in vivo
[24] = tested on: Rattus norvegicus; experiment: Anticonvulsant activity in Sprague-Dawley rat assessed as inhibition of maximal electroshock-induced seizures at 30 mg/kg, po after 0.25 hrs; assay type: functional, organism-based; design: dose 30 mg/kg
Summary of the method: (§5)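 Male albino Sprague-Dawley rats (105–130 g) given a single oral 30 mg/kg dose suspended in 0.5% methylcellulose; MES (60 Hz, 150 mA, 0.2 s, tetracaine-anesthetized eyes) at 0.25, 0.5, 1, 2 and 4 h; 4 rats per time point; scored protected/tested.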

[25] = tested on: Mus musculus; experiment: Anticonvulsant activity in CF1 mouse assessed as inhibition of maximal electroshock-induced seizures at 30 mg/kg, ip after 4 hrs; assay type: functional, organism-based; design: dose 30 mg/kg; summary of the method: as §4
[26] = tested on: Mus musculus; experiment: Anticonvulsant activity in CF1 mouse assessed as time to peak effect for inhibition of maximal electroshock-induced seizures at 23 mg/kg, ip after 1 hr; assay type: functional, organism-based; design: dose 23 mg/kg
[27] = tested on: Rattus norvegicus; experiment: Neurotoxicity in Sprague-Dawley rat at 30 mg/kg, po after 4 hrs by rotarod test; assay type: toxicity, organism-based; design: dose 30 mg/kg, route oral; conditions: in vivo
[28] = tested on: Mus musculus; experiment: Neurotoxicity in CF1 mouse assessed as ability to grasp rotarod at 300 mg/kg, ip after 4 hrs by rotarod test; assay type: toxicity, organism-based; design: dose 300 mg/kg, route intraperitoneal; conditions: in vivo
Summary of the method: (§6)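 Male albino CF#1 mice (18–25.5 g), free access to food and water except during testing, under NINDS Anticonvulsant Screening Program procedures. Compounds were suspended in 0.5% methylcellulose and given ip. Neurotoxicity was scored by rotarod 0.5 h and 4 h after dosing, at screening doses of 30, 100 or 300 mg/kg. Results are reported as affected/tested animals.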

[29] = tested on: Rattus norvegicus; experiment: Neurotoxicity in Sprague-Dawley rat at 30 mg/kg, ip after 4 hrs by rotarod test; assay type: toxicity, organism-based; design: dose 30 mg/kg, route intraperitoneal; conditions: in vivo
[30] = tested on: Enterococcus faecalis; experiment: Antibacterial activity against Enterococcus faecalis ATCC 29212 after 24 hrs by broth microdilution method; assay type: functional; conditions: ATCC 29212, 24 h; summary of the method: as §2
[31] = tested on: Mus musculus; experiment: Neurotoxicity in CF1 mouse assessed as mortality at 300 mg/kg, ip after 4 hrs by rotarod test; assay type: toxicity, organism-based; design: dose 300 mg/kg, route intraperitoneal; conditions: in vivo; summary of the method: as §6
[32] = Neurotoxicity in ip dosed CF1 mouse after 0.25 hrs by rotarod test; assay type: toxicity, organism-based; conditions: in vivo
Summary of the method: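 TD50 was determined at the time of peak effect in male albino animals. Compound was suspended in 0.5% methylcellulose and given ip. Neurotoxicity was read by rotarod in CF#1 mice and by positional sense, gait and stance in Sprague-Dawley rats. Groups of at least 8 received graded doses spanning 0–100% toxicity.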

[33] = tested on: Rattus norvegicus; experiment: Neurotoxicity in Sprague-Dawley rat assessed as time to peak effect at 50 mg/kg, ip after 2 to 6 hrs by rotarod test; assay type: toxicity, organism-based; design: dose 50 mg/kg, route intraperitoneal; conditions: in vivo
[34] = tested on: Mus musculus; experiment: Neurotoxicity in CF1 mouse at 100 mg/kg, ip after 4 hrs by rotarod test; assay type: toxicity, organism-based; design: dose 100 mg/kg, route intraperitoneal; conditions: in vivo; summary of the method: as §3
[35] = tested on: Mus musculus; experiment: Anticonvulsant activity in CF1 mouse assessed as inhibition of maximal electroshock-induced seizures at 100 mg/kg, ip after 0.5 hrs; assay type: functional, organism-based; design: dose 100 mg/kg; summary of the method: as §4
[36] = tested on: Rattus norvegicus; experiment: Anticonvulsant activity in Sprague-Dawley rat assessed as inhibition of maximal electroshock-induced seizures at 30 mg/kg, po after 1 hr; assay type: functional, organism-based; design: dose 30 mg/kg; summary of the method: as §5
[37] = tested on: Candida parapsilosis; experiment: Antifungal activity against Candida parapsilosis ATCC 22019 after 48 hrs by broth microdilution method; assay type: functional; conditions: Lodderomyces parapsilosis, ATCC 22019, 48 h

With `CC(C)CC(=O)OC(Cn1ccnc1)c1ccc2ccccc2c1` (configuration not stated) the Activity [1] was “inactive”, the selectivity ratio [2] was 3.22 and the selectivity ratio [3] was 2.76. For the same compound, the ED50 [4] was 20.4 mg/kg, the Activity [5] was “Non-toxic” and the ED50 [6] was 38.5 mg/kg. For the same compound, the Time [7] was 0.25 h, the MIC [8] was 128 µg/mL (≈ 397 µM) and the MIC [9] was 8 µg/mL (≈ 24.8 µM). The Activity [10] was “Non-toxic”, the MIC [11] was > 1020 µg/mL and the Activity [12] was “Non-toxic”. For the same compound, the Activity [13] was “Non-toxic”, the Activity [14] was “Non-toxic” and the Activity [15] was “Non-toxic”. The Time [16] was 0.5 h, the Activity [17] was “Non-toxic” and the inhibition [18] was “inactive”. The Activity [19] was “Toxic”, the Activity [20] was “inactive” and the Time [21] was 0.25 h. For the same compound, the ED50 [22] was 56.36 mg/kg, the Time [23] was 0.5 h and the inhibition [24] was “inactive”. The inhibition [25] was “inactive”, the Activity [26] was “inactive” and the Activity [27] was “Non-toxic”. The Activity [28] was “Toxic”, the Activity [29] was “Non-toxic” and the MIC [30] was 64 µg/mL (≈ 199 µM). For the same compound, the Activity [31] was “Toxic”, the TD50 at 0.25 h [32] was 124 mg/kg and the Activity [33] was “Non-toxic”. The Activity [34] was “Non-toxic”, the inhibition [35] was “Active” and the inhibition [36] was “inactive”. For the same compound, the MIC [37] was 64 µg/mL (≈ 199 µM).

— ChEMBL document CHEMBL1156239, “Synthesis, anticonvulsant and antimicrobial activities of some new 2-acetylnaphthalene derivatives” (Bioorg Med Chem, 2010)
